Measured values published in the array DNA melting data of Ke et al. (doi:10.1101/2024.01.08.574731).

How the values were obtained:
[1] = folding enthalpy; higher = less favourable; fluorescence melt of hairpins on a sequencing array, two-state fit; conditions: sodium 0.088 M
Procedure, shortened: (§1)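 On a sequenced MiSeq flow cell, library hairpins with annealed Cy3 and quencher oligos were imaged for Cy3 fluorescence in 2.5 °C steps up to 60 °C, in 50 mM Na-HEPES pH 8.0, 25 mM NaCl. Normalisation used pre-quench Cy3 and control constructs. Bootstrapped two-state fits gave melting temperature and folding enthalpy, combined by inverse variance across four replicates and with fitted temperatures raised by 9.35 °C to match UV melts.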

[2] = melting temperature; fluorescence melt of hairpins on a sequencing array, two-state fit, raised by 9.35 °C to match UV melts; conditions: sodium 0.088 M
Procedure, shortened: as §1

Sequence: GATCACGGGGTGATC ((((((...))))))
- folding enthalpy [1]: -33.6 kcal/mol
- Tm [2]: 60.3 °C

Sequence: GATCACGGGTGTGATC ((((((....))))))
- folding enthalpy [1]: -36.9 kcal/mol
- Tm [2]: 58.8 °C

Sequence: GATCACGTACGTGATC ((((((....))))))
- folding enthalpy [1]: -47.7 kcal/mol
- Tm [2]: 64 °C

Sequence: GATCACGTGTGTGATC ((((((....))))))
- folding enthalpy [1]: -37.3 kcal/mol
- Tm [2]: 58.9 °C

Sequence: GATCACGTTTGTGATC ((((((....))))))
- folding enthalpy [1]: -40.4 kcal/mol
- Tm [2]: 58.5 °C

Sequence: GATCACTAAGGTGATC ((((((....))))))
- folding enthalpy [1]: -35.4 kcal/mol
- Tm [2]: 57 °C

Sequence: GATCACTAGGTGATC ((((((...))))))
- folding enthalpy [1]: -40.9 kcal/mol
- Tm [2]: 55.2 °C

Sequence: GATCACTATCGTGATC ((((((....))))))
- folding enthalpy [1]: -41.2 kcal/mol
- Tm [2]: 55.1 °C

Sequence: GATCACTCTTGTGATC ((((((....))))))
- folding enthalpy [1]: -38.5 kcal/mol
- Tm [2]: 56.7 °C

Sequence: GATCACTGAGGTGATC ((((((....))))))
- folding enthalpy [1]: -40.5 kcal/mol
- Tm [2]: 59.4 °C

Sequence: GATCACTGATGTGATC ((((((....))))))
- folding enthalpy [1]: -34.5 kcal/mol
- Tm [2]: 55.9 °C

Sequence: GATCACTGGGGTGATC ((((((....))))))
- folding enthalpy [1]: -47.5 kcal/mol
- Tm [2]: 58.3 °C

Sequence: GATCACTGGGTGATC ((((((...))))))
- folding enthalpy [1]: -33.1 kcal/mol
- Tm [2]: 57.3 °C

Sequence: GATCACTGTAGTGATC ((((((....))))))
- folding enthalpy [1]: -39.7 kcal/mol
- Tm [2]: 60.6 °C

Sequence: GATCACTGTCGTGATC ((((((....))))))
- folding enthalpy [1]: -37.3 kcal/mol
- Tm [2]: 54.9 °C

Sequence: GATCACTGTGTGATC ((((((...))))))
- folding enthalpy [1]: -31 kcal/mol
- Tm [2]: 61.7 °C

Sequence: GATCACTGTTGTGATC ((((((....))))))
- folding enthalpy [1]: -31.8 kcal/mol
- Tm [2]: 57.5 °C

Sequence: GATCACTTAGGTGATC ((((((....))))))
- folding enthalpy [1]: -41.6 kcal/mol
- Tm [2]: 57.6 °C

Sequence: GATCACTTGGGTGATC ((((((....))))))
- folding enthalpy [1]: -40 kcal/mol
- Tm [2]: 57.1 °C

Sequence: GATCACTTTGTGATC ((((((...))))))
- folding enthalpy [1]: -34.2 kcal/mol
- Tm [2]: 63.1 °C

Sequence: GATCACTTTTGTGATC ((((((....))))))
- folding enthalpy [1]: -43.1 kcal/mol
- Tm [2]: 59 °C

Sequence: GATCAGAAACTGATC ((((((...))))))
- folding enthalpy [1]: -36.4 kcal/mol
- Tm [2]: 47.5 °C

Sequence: GATCAGAAGGCTGATC ((((((....))))))
- folding enthalpy [1]: -29.4 kcal/mol
- Tm [2]: 45.8 °C

Sequence: GATCAGACACTGATC ((((((...))))))
- folding enthalpy [1]: -47.1 kcal/mol
- Tm [2]: 48.6 °C

Sequence: GATCAGACAGCTGATC ((((((....))))))
- folding enthalpy [1]: -32 kcal/mol
- Tm [2]: 45.3 °C

Sequence: GATCAGACATCTGATC ((((((....))))))
- folding enthalpy [1]: -39.6 kcal/mol
- Tm [2]: 48.2 °C

Sequence: GATCAGACCCCTGATC ((((((....))))))
- folding enthalpy [1]: -34.7 kcal/mol
- Tm [2]: 47.7 °C

Sequence: GATCAGACTGCTGATC ((((((....))))))
- folding enthalpy [1]: -28.1 kcal/mol
- Tm [2]: 48.3 °C

Sequence: GATCAGAGCCCTGATC ((((((....))))))
- folding enthalpy [1]: -36.5 kcal/mol
- Tm [2]: 47.7 °C

Sequence: GATCAGAGCCTGATC ((((((...))))))
- folding enthalpy [1]: -25.4 kcal/mol
- Tm [2]: 47.4 °C

Sequence: GATCAGAGCTCTGATC ((((((....))))))
- folding enthalpy [1]: -53 kcal/mol
- Tm [2]: 54.1 °C

Sequence: GATCAGAGGGCTGATC ((((((....))))))
- folding enthalpy [1]: -39.2 kcal/mol
- Tm [2]: 47.7 °C

Sequence: GATCAGAGTGCTGATC ((((((....))))))
- folding enthalpy [1]: -31.2 kcal/mol
- Tm [2]: 50.2 °C

Sequence: GATCAGATTGCTGATC ((((((....))))))
- folding enthalpy [1]: -39.4 kcal/mol
- Tm [2]: 49.5 °C

Sequence: GATCAGCACCTGATC ((((((...))))))
- folding enthalpy [1]: -31.1 kcal/mol
- Tm [2]: 48.3 °C

Sequence: GATCAGCAGCCTGATC ((((((....))))))
- folding enthalpy [1]: -36.5 kcal/mol
- Tm [2]: 48.7 °C

Sequence: GATCAGCATACTGATC ((((((....))))))
- folding enthalpy [1]: -38.5 kcal/mol
- Tm [2]: 51.4 °C

Sequence: GATCAGCATCTGATC ((((((...))))))
- folding enthalpy [1]: -34.2 kcal/mol
- Tm [2]: 46.7 °C

Sequence: GATCAGCCATCTGATC ((((((....))))))
- folding enthalpy [1]: -37.4 kcal/mol
- Tm [2]: 49.4 °C

Sequence: GATCAGCCGGCTGATC ((((((....))))))
- folding enthalpy [1]: -48 kcal/mol
- Tm [2]: 63.4 °C

Sequence: GATCAGCGAAAGCTAATC (((.(((....))).)))
- folding enthalpy [1]: -15.7 kcal/mol
- Tm [2]: 35.9 °C

Sequence: GATCAGCGAAAGCTCATC (((.(((....))).)))
- folding enthalpy [1]: -13 kcal/mol
- Tm [2]: 29.8 °C

Sequence: GATCAGCGGCCTGATC ((((((....))))))
- folding enthalpy [1]: -36.9 kcal/mol
- Tm [2]: 49.8 °C

Sequence: GATCAGCTAACTGATC ((((((....))))))
- folding enthalpy [1]: -40 kcal/mol
- Tm [2]: 49.7 °C

Sequence: GATCAGCTGCCTGATC ((((((....))))))
- folding enthalpy [1]: -27.5 kcal/mol
- Tm [2]: 50.5 °C

Sequence: GATCAGCTTACTGATC ((((((....))))))
- folding enthalpy [1]: -34 kcal/mol
- Tm [2]: 51.3 °C

Sequence: GATCAGCTTCTGATC ((((((...))))))
- folding enthalpy [1]: -31.5 kcal/mol
- Tm [2]: 49.1 °C

Sequence: GATCAGGACCCTGATC ((((((....))))))
- folding enthalpy [1]: -39.6 kcal/mol
- Tm [2]: 54.4 °C
